One block for each molecule: values may come before it.
Assays:
fibrin polymerization [1] = target: T1, fibrin polymerization (Homo sapiens, UniProt P02671+P02675+P02679); experiment: Percent clottable protein; type: biochemical; conditions: from percent clottability
T1 sequence (P02675 45-491 limits assumed): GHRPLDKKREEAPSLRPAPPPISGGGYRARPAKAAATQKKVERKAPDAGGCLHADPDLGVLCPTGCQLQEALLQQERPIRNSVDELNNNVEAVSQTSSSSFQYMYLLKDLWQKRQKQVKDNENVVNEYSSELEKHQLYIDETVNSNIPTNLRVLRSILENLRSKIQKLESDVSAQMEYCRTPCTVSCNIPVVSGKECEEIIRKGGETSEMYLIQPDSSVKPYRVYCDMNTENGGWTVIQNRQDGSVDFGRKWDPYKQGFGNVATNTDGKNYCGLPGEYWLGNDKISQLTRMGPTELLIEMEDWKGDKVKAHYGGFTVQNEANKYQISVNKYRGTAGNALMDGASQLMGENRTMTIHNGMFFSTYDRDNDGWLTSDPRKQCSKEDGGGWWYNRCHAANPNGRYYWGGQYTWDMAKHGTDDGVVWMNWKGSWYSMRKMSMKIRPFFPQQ
T1 sequence (P02679 27-433 partner limits assumed): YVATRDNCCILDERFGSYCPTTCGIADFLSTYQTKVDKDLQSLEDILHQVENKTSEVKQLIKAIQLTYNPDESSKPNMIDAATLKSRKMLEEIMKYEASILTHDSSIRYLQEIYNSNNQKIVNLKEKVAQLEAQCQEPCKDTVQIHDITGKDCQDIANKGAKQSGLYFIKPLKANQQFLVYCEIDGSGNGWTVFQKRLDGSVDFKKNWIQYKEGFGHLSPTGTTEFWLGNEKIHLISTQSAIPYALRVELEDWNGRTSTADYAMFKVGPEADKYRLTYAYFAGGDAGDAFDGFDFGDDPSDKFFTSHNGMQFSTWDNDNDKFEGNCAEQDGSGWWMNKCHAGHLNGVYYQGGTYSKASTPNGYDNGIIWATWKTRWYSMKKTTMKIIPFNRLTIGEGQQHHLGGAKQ
T1 sequence (P02671 36-866 partner limits assumed): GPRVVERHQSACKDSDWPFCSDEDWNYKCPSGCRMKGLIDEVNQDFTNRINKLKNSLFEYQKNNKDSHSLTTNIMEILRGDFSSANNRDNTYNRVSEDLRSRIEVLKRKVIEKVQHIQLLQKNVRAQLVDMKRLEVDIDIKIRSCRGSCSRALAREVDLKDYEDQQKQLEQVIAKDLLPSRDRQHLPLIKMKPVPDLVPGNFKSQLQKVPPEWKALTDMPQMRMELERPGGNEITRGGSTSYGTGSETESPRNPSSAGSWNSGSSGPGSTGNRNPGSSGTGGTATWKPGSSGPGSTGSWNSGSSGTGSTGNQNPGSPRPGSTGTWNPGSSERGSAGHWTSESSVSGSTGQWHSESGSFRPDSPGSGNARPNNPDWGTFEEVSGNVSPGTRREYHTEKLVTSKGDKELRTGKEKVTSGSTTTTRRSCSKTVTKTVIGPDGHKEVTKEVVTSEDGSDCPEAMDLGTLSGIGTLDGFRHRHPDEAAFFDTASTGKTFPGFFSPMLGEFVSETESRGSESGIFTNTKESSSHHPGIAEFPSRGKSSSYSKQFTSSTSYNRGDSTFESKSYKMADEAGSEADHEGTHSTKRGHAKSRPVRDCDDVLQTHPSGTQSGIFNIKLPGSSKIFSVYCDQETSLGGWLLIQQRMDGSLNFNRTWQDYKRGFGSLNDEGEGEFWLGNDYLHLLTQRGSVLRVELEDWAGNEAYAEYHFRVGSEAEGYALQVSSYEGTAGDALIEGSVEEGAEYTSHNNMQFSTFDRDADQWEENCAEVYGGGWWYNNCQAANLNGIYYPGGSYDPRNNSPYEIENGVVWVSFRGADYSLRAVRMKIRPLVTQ
Summary of the method: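 Test compound at final 1, 0.25 or 0.1 mM was added to clots at pH 7.4 (25 mM HEPES, 150 mM NaCl) with final fibrinogen 1 mg/mL, thrombin 0.25 U/mL and CaCl₂ 5 mM. A350 was read every minute for 1 h. Clot liquor was then assayed for total protein (Quant-it). Percent clottable protein was computed against fibrinogen-only, no-thrombin samples.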

fibrin polymerization [2] = conditions: high concentrations; ref [15]; cited from earlier work
fibrin network = conditions: cited from earlier work
hole B = conditions: knob B mimic derived from chicken; ref [19], [20]; cited from earlier work
fibrinogen Fragment D = target: T2, fibrinogen Fragment D (Homo sapiens, UniProt P02671+P02675+P02679); experiment: Surface plasmon resonance; type: binding; conditions: SPR; concentrations 5 μM to 1.5 mM
T2 sequence (P02675 164-491 limits assumed): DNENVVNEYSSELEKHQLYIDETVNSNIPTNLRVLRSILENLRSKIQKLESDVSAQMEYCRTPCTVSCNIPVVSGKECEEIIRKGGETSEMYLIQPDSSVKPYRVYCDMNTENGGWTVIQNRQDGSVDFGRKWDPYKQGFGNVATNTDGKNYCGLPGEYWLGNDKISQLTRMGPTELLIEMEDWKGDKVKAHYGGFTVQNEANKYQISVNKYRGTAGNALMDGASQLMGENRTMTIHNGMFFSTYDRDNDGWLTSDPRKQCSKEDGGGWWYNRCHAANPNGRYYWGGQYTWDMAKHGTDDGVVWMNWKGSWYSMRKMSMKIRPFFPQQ
T2 sequence (P02679 89-432 partner limits assumed): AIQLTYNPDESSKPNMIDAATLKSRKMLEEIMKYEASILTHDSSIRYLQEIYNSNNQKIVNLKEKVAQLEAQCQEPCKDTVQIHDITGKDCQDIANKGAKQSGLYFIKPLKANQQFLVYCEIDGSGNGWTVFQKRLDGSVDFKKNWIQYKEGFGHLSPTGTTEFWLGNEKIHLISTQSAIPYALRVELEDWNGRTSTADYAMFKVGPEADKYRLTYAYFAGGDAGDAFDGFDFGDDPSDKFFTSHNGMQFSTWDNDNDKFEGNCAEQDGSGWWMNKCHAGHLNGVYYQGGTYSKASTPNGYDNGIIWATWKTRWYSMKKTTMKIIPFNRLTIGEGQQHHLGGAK
T2 sequence (P02671 124-225 partner limits assumed): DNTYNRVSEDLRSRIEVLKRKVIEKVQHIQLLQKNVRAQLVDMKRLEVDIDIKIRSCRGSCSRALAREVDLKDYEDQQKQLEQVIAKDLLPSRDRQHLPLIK
Summary of the method: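 Fragment D came from human fibrinogen (2 mg/mL) digested overnight at room temperature with plasmin (0.1 U/mL), then isolated on GPRPAA beads. It was covalently coupled to self-assembled-monolayer gold chips to about 1500 RU in 3 flow cells, with 1 reference cell. Test compound was run at five concentrations (5 μM–1.5 mM) in duplicate: 25 μL/min for 4 min, then 5 min dissociation. Kinetic models were fitted and judged by residuals.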

single fibrin fibers = experiment: Single fibrin fiber breaking strain/extensibility; set-up: species or system human; conditions: for average single fiber breaking strain: percentage of original fiber length, 305 nm/s
Summary of the method: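 Fibrinogen and test compound were preincubated at 37°C for 15 min at pH 7.4 (140 mM NaCl, 10 mM HEPES, 5 mM CaCl₂); test compound finals were 1 mM, 250 μM and 100 μM. Thrombin and FXIII were added (finals: fibrinogen 3.2 μM, 0.3 NIH u/ml, 9.00 Loewy u/ml). Clots formed 75 min on striated substrates and were bead-labelled. An AFM tip stretched single fibers at 305 nm/s until rupture. Strain = (L′−L_initial)/L_initial, given as % of original length.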

[3] = target: human fibrinogen Fragment D (human); experiment: SPR
[4] = 1:1 molar ratio fibrinogen:knob mimic, ref [11]

effect on polymerization (in words) (fibrin polymerization [1]; all concentrations tested): not significantly affected
Molecule: GPSPFPAC

Molecule: Gly-Pro-Arg-Pro [GPRP]
fibrin polymerization (fibrin polymerization [2]): polymerization is inhibited

Molecule: GHRPY [reference compound]
network structure and fibrinolysis (fibrin network; bovine knob B mimic, ref [18], [21]): altered network structure and delayed fibrinolysis

Molecule: AHRP
binding specificity (hole B): only bind to hole B

inhibition of polymerization (in words) (fibrin polymerization [1]; 1 mM): significantly inhibited
Molecule: GPSPFPAC-PEG

Molecule: AHRPYAAC-PEG
binding to fragment D (in words) (fibrinogen Fragment D): at a minimum, micromolar concentrations of PEGylated knob B peptides are required to observe binding to fibrinogen
average single fiber breaking strain (single fibrin fibers; 100 μM): 171%
average single fiber breaking strain (single fibrin fibers; 250 μM): 164%
average single fiber breaking strain (single fibrin fibers; 1 mM): 202%
increase of average breaking strain vs unmodified fibrin fibers (single fibrin fibers; 1 mM, stretched at 305 nm/s): 20%
fiber extensibility (in words) (single fibrin fibers; concentrations above its Kd): increase extensibility of fibers
fiber extensibility (in words) (single fibrin fibers; concentrations near its Kd): decreases the extensibility of fibers
complex modulus (G*) (fibrin network; [4]): increased the complex modulus
susceptibility to degradation (fibrin network; [4]): decreased susceptibility to degradation

Kd1 (2-site model, higher-affinity site, assumed knob B:hole b) [3]: 57 µM
B1: PEGylated knob B peptide AHRPYAAC-PEG (peptide)
peptide: AHRPYAAC
modifications: not fully specified; 5 kDa maleimide-PEG conjugated to the cysteine-terminated peptide
